Measured values taken from paper PMC5487498 (World Journal of Gastroenterology, 2017).

Tests used:
Experiment in all cases: MTS cell proliferation/viability assay
HCT116 = type: cell-based, human; conditions: read-out: IC50 HCT116, 72 h incubation
How it was run: (§1)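 Cells were seeded at 10 × 10^3 cells/well and exposed 24 h later to test compound at 100, 50, 10, 5, 1 and 0.1 μmol/L for 72 h. MTS was then added for 2 h and absorbance read at 490 nm, with untreated control taken as 100%. HCT116 was grown in RPMI 1640; Caco-2 and murine 3T3 fibroblasts in high-glucose DMEM with pyruvate, 10% FBS and penicillin/streptomycin, at 37 °C and 5% CO2.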

CaCo-2 = type: cell-based, human; conditions: read-out: IC50 CaCo-2, 72 h incubation
How it was run: as §1

3T3 = type: cell-based, murine; conditions: read-out: IC50 3T3, 72 h incubation, non-cancer fibroblasts
How it was run: as §1

SMILES | IC50 (HCT116) | IC50 (CaCo-2) | IC50 (3T3)
CON1C(=O)C2(CN=C(Nc3ccc(C(F)(F)F)cc3)S2)c2ccccc21 (racemic) [Compound K-465, (±)-1-methoxy-2’-(4-trifluoromethylphenylamino)spiro{indoline-3,5’-[4’,5’]-dihydrothiazol}-2-one] | 33.7 ± 2.78 µM | 35.7 ± 6.49 µM | 34.9 ± 2.01 µM
CON1C(=O)C2(CN=C(Nc3ccc(C)cc3)S2)c2ccccc21 (racemic) [Compound K-466, (±)-1-methoxy-2’-(4-methylphenylamino)spiro{indoline-3,5’-[4’,5’]-dihydrothiazol}-2-one] | > 100 µM | > 100 µM | > 100 µM
CC(C)(C)OC(=O)N1c2ccccc2C2(CN=C(Nc3ccc(Cl)cc3)S2)C1N1CCCCC1 (racemic) [Compound K-467, trans-(±)-1-(terc-buthoxycarbonyl)-2-(1-piperidyl)-2’-(4-chlorophenylamino)spiro{indoline-3,5’-[4’,5’]dihydrothiazol}] | > 100 µM | > 100 µM | > 100 µM
CC(C)(C)OC(=O)N1c2ccccc2C2(CN=C(Nc3ccc(C(F)(F)F)cc3)S2)C1N1CCCCC1 (racemic) [Compound K-471, trans-(±)-1-(terc-buthoxycarbonyl)-2-(1-piperidyl)-2’-(4-trifluoromethylphenylamino)spiro{indoline-3,5’-[4’,5’]dihydrothiazol}] | > 100 µM | > 100 µM | > 100 µM

Further lines, with some results ahead:

IC50 (HCT116) | IC50 (CaCo-2) | SMILES | IC50 (3T3)
> 100 µM | > 100 µM | COC1N(OC)c2ccccc2C12CN=C(Nc1ccc(C(F)(F)F)cc1)S2 (racemic) [Compound K-452, (±)-cis-1,2-dimethoxy-2’-(4-trifluoromethylphenylamino)spiro{indoline-3,5’[4’,5’]dihydrothiazol}] | > 100 µM
> 100 µM | > 100 µM | COC1N(OC)c2ccc(F)cc2C12CN=C(SC)S2 (racemic) [Compound K-462, (±)-cis-5-fluoro-1-methoxyspirobrassinolmethylether] | > 100 µM
33 ± 2.67 µM | 74.18 ± 0.001 µM | CON1C(=O)C2(CN=C(Nc3ccc(Br)cc3)S2)c2ccccc21 (racemic) [Compound K-463, (±)-1-methoxy-2’-(4-bromophenylamino)spiro{indoline-3,5’-[4’,5’]-dihydrothiazol}-2-one] | 61.1 ± 2.25 µM
> 100 µM | > 100 µM | CSC(=O)NCc1c[nH]c2ccc(F)cc12 [Compound K-455, 5-fluorobrassitin] | > 100 µM
> 100 µM | > 100 µM | COn1cc(CNC(=O)SC)c2cc(F)ccc21 [Compound K-459, 5-fluoro-1-methoxybrassitin] | > 100 µM
